From ChEMBL document CHEMBL3580653, “Development of novel CXC chemokine receptor 7 (CXCR7) ligands: selectivity switch from CXCR4 antagonists with a cyclic pentapeptide scaffold” (J Med Chem, 2015)
Where a SMILES comes first, the peptide text is derived from it. [ ]: non-standard residue; d: D form. 2Nal = N[C@@H](Cc1ccc2ccccc2c1)C(=O)O; Pip = O=C(O)[C@@H]1CCCCN1; dPip = O=C(O)[C@H]1CCCCN1; βAla = NCCC(=O)O

How the values were obtained:
[1] = molecular target: Atypical chemokine receptor 3 (Homo sapiens, UniProt P25106, S198R); experiment: Agonist activity at CXCR7 S198R mutant (unknown origin) expressed in HEK293E cells co-transfected with receptor-eYFP construct and beta-arrestin2-Rluc assessed as induction of receptor-mediated beta-arrestin recruitment by BRET assay; format: cell-based
Chain of Atypical chemokine receptor 3 (Homo sapiens, UniProt P25106, S198R) (P25106 whole entry S198R): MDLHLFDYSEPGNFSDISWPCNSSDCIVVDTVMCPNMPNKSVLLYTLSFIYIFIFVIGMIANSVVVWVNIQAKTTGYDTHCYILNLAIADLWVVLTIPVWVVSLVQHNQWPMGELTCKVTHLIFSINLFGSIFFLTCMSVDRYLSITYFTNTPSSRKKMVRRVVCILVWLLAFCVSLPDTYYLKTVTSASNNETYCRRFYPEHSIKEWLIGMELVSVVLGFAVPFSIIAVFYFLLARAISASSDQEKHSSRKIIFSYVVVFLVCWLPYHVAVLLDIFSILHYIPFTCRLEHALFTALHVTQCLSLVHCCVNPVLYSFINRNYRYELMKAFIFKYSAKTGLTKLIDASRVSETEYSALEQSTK
Procedure, shortened: (§1)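 Transient co-transfection of HEK293E cells with 1 µg receptor-eYFP plus 0.05 µg β-arrestin2-Rluc, made up to 2 µg/well with empty vector. Cells cultured overnight, seeded on poly(D-lysine) plates and grown 24 h more. Ligand added in BRET buffer (PBS, 0.5 mM MgCl2, 0.01% BSA), 5 min at 37 °C, then coelenterazine h 5 µM final. Read 30 min after ligand addition. Net BRET = YFP (510–550 nm)/Rluc (460–500 nm) minus Rluc-only background.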

[2] = molecular target: Atypical chemokine receptor 3 (Homo sapiens, UniProt P25106, D275N); experiment: Agonist activity at CXCR7 D275N mutant (unknown origin) expressed in HEK293E cells co-transfected with receptor-eYFP construct and beta-arrestin2-Rluc assessed as induction of receptor-mediated beta-arrestin recruitment by BRET assay; format: cell-based; procedure, shortened: as §1
Chain of Atypical chemokine receptor 3 (Homo sapiens, UniProt P25106, D275N) (P25106 whole entry D275N): as the sequence (P25106 whole entry S198R) above, with R198S, D275N counted along it

[3] = molecular target: T1, Atypical chemokine receptor 3 (Homo sapiens, UniProt P25106); experiment: Inhibition of [125I]SDF-1alpha binding to CXCR7 (unknown origin) expressed in CHO cell membranes incubated for 1 hr by radioligand displacement assay
T1 sequence (P25106 whole entry): as the sequence (P25106 whole entry S198R) above, with R198S counted along it
Procedure, shortened: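 Scintillation proximity binding: receptor membranes (10−20 µg/well) on WGA beads (0.25 mg/well) incubated with peptide and [125I]-SDF-1α (0.20 nM for CXCR4, 0.25 nM for CXCR7). Room temperature, 1 h. Bound radioactivity counted 1 min/well. IC50 taken from inhibition of tracer binding.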

[4] = molecular target: Atypical chemokine receptor 3 (Homo sapiens, UniProt P25106, D179N); experiment: Agonist activity at CXCR7 D179N mutant (unknown origin) expressed in HEK293E cells co-transfected with receptor-eYFP construct and beta-arrestin2-Rluc assessed as induction of receptor-mediated beta-arrestin recruitment by BRET assay; format: cell-based; procedure, shortened: as §1
Chain of Atypical chemokine receptor 3 (Homo sapiens, UniProt P25106, D179N) (P25106 whole entry D179N): as the sequence (P25106 whole entry S198R) above, with D179N, R198S counted along it

[5] = molecular target: C-X-C chemokine receptor type 4 (Homo sapiens, UniProt P61073); experiment: Inhibition of [125I]SDF-1alpha binding to CXCR4 (unknown origin) expressed in HEK293 cell membranes incubated for 1 hr by radioligand displacement assay
Chain of C-X-C chemokine receptor type 4 (P61073 whole entry): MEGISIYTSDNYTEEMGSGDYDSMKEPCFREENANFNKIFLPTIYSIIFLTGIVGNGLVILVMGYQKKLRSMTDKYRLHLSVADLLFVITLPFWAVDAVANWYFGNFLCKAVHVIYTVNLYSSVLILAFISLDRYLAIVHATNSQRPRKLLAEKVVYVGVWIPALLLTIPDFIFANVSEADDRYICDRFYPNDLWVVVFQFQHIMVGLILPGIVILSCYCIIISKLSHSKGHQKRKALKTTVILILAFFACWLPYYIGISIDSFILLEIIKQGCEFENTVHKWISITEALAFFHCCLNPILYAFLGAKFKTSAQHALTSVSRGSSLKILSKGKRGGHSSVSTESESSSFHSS

[6] = molecular target: T1, Atypical chemokine receptor 3; experiment: Agonist activity at CXCR7 (unknown origin) expressed in HEK293E cells co-transfected with receptor-eYFP construct and beta-arrestin2-Rluc assessed as induction of receptor-mediated beta-arrestin recruitment by BRET assay; format: cell-based; procedure, shortened: as §1
[7] = molecular target: T1, Atypical chemokine receptor 3; experiment: Agonist activity at wild type CXCR7 (unknown origin) expressed in HEK293E cells co-transfected with receptor-eYFP construct and beta-arrestin2-Rluc assessed as induction of receptor-mediated beta-arrestin recruitment by BRET assay; format: cell-based; procedure, shortened: as §1

| Compound | IC50 [3] [µM] | IC50 [5] [µM] | also measured |
| --- | --- | --- | --- |
| N=C(N)NCCC[C@@H]1NC(=O)[C@H](CCCNC(=N)N)NC(=O)[C@@H](Cc2ccc(O)cc2)NC(=O)[C@@H]2CCCN2C(=O)[C@H](Cc2ccc3ccccc3c2)NC1=O | 1.5 | > 30 | EC50 [1]: 0.36 µM; EC50 [2]: 1.5 µM; EC50 ([4]; read-out: EC50): 3.5 µM; EC50 ([4]; read-out: pEC50 (converted)): 3.98 µM; EC50 ([6]; read-out: EC50): 0.074 µM; EC50 ([7]; read-out: EC50): 0.19 µM; EC50 ([7]; read-out: pEC50 (converted)): 0.126 µM |
| N=C(N)NCCC[C@@H]1NC(=O)[C@H](CCCNC(=N)N)NC(=O)[C@@H](Cc2ccc(O)cc2)NC(=O)[C@H]2CCCN2C(=O)[C@H](Cc2ccc3ccccc3c2)NC1=O | > 30 | > 30 |  |
| C[C@H]1C(=O)N[C@H](Cc2ccc(O)cc2)C(=O)N[C@@H](CCCNC(=N)N)C(=O)N[C@@H](CCCNC(=N)N)C(=O)N[C@@H](Cc2ccc3ccccc3c2)C(=O)N1C | 15 | > 30 |  |
| C[C@@H]1C(=O)N[C@H](Cc2ccc(O)cc2)C(=O)N[C@@H](CCCNC(=N)N)C(=O)N[C@@H](CCCNC(=N)N)C(=O)N[C@@H](Cc2ccc3ccccc3c2)C(=O)N1C | > 30 | 4.6 |  |
| N=C(N)NCCC[C@@H]1NC(=O)[C@H](Cc2ccc(O)cc2)NC(=O)[C@@H]2CCCN2C(=O)[C@H](Cc2ccc3ccccc3c2)NC(=O)[C@H](CCCNC(=N)N)NC1=O | > 30 | > 30 |  |
| N=C(N)NCCC[C@@H]1NC(=O)[C@@H](CCCNC(=N)N)NC(=O)[C@@H](Cc2ccc(O)cc2)NC(=O)[C@@H]2CCCN2C(=O)[C@H](Cc2ccc3ccccc3c2)NC1=O | 4.6 | > 30 |  |
| N=C(N)NCCC[C@@H]1NC(=O)[C@@H](Cc2ccc(O)cc2)NC(=O)[C@@H]2CCCN2C(=O)[C@H](Cc2ccc3ccccc3c2)NC(=O)[C@@H](CCCNC(=N)N)NC1=O | > 30 | > 30 |  |
| N=C(N)NCCC[C@@H]1NC(=O)[C@H](CCCNC(=N)N)NC(=O)[C@@H](Cc2ccc(O)cc2)NC(=O)[C@@H]2CCCN2C(=O)[C@@H](Cc2ccc3ccccc3c2)NC1=O | > 30 | > 30 |  |
| CN1C(=O)[C@@H]2CCCN2C(=O)[C@H](Cc2ccc3ccccc3c2)NC(=O)[C@H](CCCNC(=N)N)NC(=O)[C@H](CCCNC(=N)N)NC(=O)[C@H]1Cc1ccc(O)cc1 | 18 | > 30 |  |
| CN1C(=O)[C@@H](Cc2ccc(O)cc2)NC(=O)[C@@H]2CCCN2C(=O)[C@H](Cc2ccc3ccccc3c2)NC(=O)[C@H](CCCNC(=N)N)NC(=O)[C@@H]1CCCNC(=N)N | 2.4 | > 30 |  |
| CN1C(=O)[C@H](CCCNC(=N)N)NC(=O)[C@@H](Cc2ccc(O)cc2)NC(=O)[C@@H]2CCCN2C(=O)[C@H](Cc2ccc3ccccc3c2)NC(=O)[C@@H]1CCCNC(=N)N | 0.8 | > 30 | EC50 [1]: 0.36 µM; EC50 [2]: 0.65 µM; EC50 ([4]; read-out: EC50): 2 µM; EC50 ([6]; read-out: EC50): 0.095 µM; EC50 ([7]; read-out: EC50): 0.24 µM; EC50 ([7]; read-out: pEC50 (converted)): 0.158 µM |
| CN1C(=O)[C@H](CCCNC(=N)N)NC(=O)[C@H](CCCNC(=N)N)NC(=O)[C@@H](Cc2ccc(O)cc2)NC(=O)[C@@H]2CCCN2C(=O)[C@@H]1Cc1ccc2ccccc2c1 | 3.4 | > 30 |  |
| CN1C(=O)[C@@H]2CCCN2C(=O)[C@H](Cc2ccc3ccccc3c2)NC(=O)[C@H](CCCNC(=N)N)NC(=O)[C@H](CCCNC(=N)N)NC(=O)[C@@H]1Cc1ccc(O)cc1 | 23 | > 30 |  |
| CN1C(=O)[C@@H](Cc2ccc(O)cc2)NC(=O)[C@@H]2CCCN2C(=O)[C@H](Cc2ccc3ccccc3c2)NC(=O)[C@H](CCCNC(=N)N)NC(=O)[C@H]1CCCNC(=N)N | 13 | > 30 |  |
| CN1C(=O)[C@H](CCCNC(=N)N)NC(=O)[C@@H](Cc2ccc(O)cc2)NC(=O)[C@@H]2CCCN2C(=O)[C@H](Cc2ccc3ccccc3c2)NC(=O)[C@H]1CCCNC(=N)N | 4.6 | > 30 |  |
| CN1C(=O)[C@H](CCCNC(=N)N)NC(=O)[C@H](CCCNC(=N)N)NC(=O)[C@@H](Cc2ccc(O)cc2)NC(=O)[C@@H]2CCCN2C(=O)[C@H]1Cc1ccc2ccccc2c1 | > 30 | > 30 |  |
| C[C@H]1NC(=O)[C@@H]2CCCN2C(=O)[C@H](Cc2ccc3ccccc3c2)NC(=O)[C@H](CCCNC(=N)N)N(C)C(=O)[C@H](CCCNC(=N)N)NC1=O | > 30 | > 30 |  |
| C[C@@H]1NC(=O)[C@@H](Cc2ccc(O)cc2)NC(=O)[C@@H]2CCCN2C(=O)[C@H](Cc2ccc3ccccc3c2)NC(=O)[C@H](CCCNC(=N)N)N(C)C1=O | 16 | > 30 |  |
| C[C@H]1C(=O)N[C@@H](Cc2ccc3ccccc3c2)C(=O)N2CCC[C@H]2C(=O)N[C@H](Cc2ccc(O)cc2)C(=O)N[C@@H](CCCNC(=N)N)C(=O)N1C | 11 | > 30 |  |
| C[C@@H]1NC(=O)[C@H](CCCNC(=N)N)N(C)C(=O)[C@H](CCCNC(=N)N)NC(=O)[C@@H](Cc2ccc(O)cc2)NC(=O)[C@@H]2CCCN2C1=O | > 30 | > 30 |  |
| N=C(N)NCCC[C@@H]1NC(=O)[C@H](CCCNC(=N)N)NC(=O)[C@@H](Cc2ccc(O)cc2)NC(=O)CNC(=O)[C@H](Cc2ccc3ccccc3c2)NC1=O | > 30 |  | EC50 ([6]; read-out: EC50): 2.4 µM; EC50 ([6]; read-out: pEC50 (converted)): 2 µM |
| C[C@@H]1NC(=O)[C@H](Cc2ccc3ccccc3c2)NC(=O)[C@H](CCCNC(=N)N)NC(=O)[C@H](CCCNC(=N)N)NC(=O)[C@@H](Cc2ccc(O)cc2)NC1=O (cyclo([2Nal]A[dY]RR)) | 18 | 23 |  |
| N=C(N)NCCC[C@@H]1NC(=O)[C@H](CCCNC(=N)N)NC(=O)[C@@H](Cc2ccc(O)cc2)NC(=O)[C@@H]2CCCCN2C(=O)[C@H](Cc2ccc3ccccc3c2)NC1=O (cyclo([2Nal][Pip][dY]RR)) | 13 | > 30 |  |
| CC[C@H](C)[C@@H]1NC(=O)[C@H]([C@@H](C)O)NC(=O)[C@H]2CCCN2C(=O)[C@H](Cc2ccc3ccccc3c2)NC(=O)[C@H](CCCNC(=N)N)NC(=O)[C@@H](CCCNC(=N)N)NC1=O (cyclo([2Nal][dP]TI[dR]R)) | 1.7 |  | EC50 ([6]; read-out: EC50): 0.036 µM; EC50 ([6]; read-out: pEC50 (converted)): 0.0316 µM |
| N=C(N)NCCC[C@@H]1NC(=O)[C@H](CCCNC(=N)N)NC(=O)[C@@H](Cc2ccc(O)cc2)NC(=O)[C@H]2CCCCN2C(=O)[C@H](Cc2ccc3ccccc3c2)NC1=O (cyclo([2Nal][dPip][dY]RR)) | > 30 | > 30 |  |
| N=C(N)NCCC[C@@H]1NC(=O)[C@H](CCCNC(=N)N)NC(=O)[C@@H](Cc2ccc(O)cc2)NC(=O)CCNC(=O)[C@H](Cc2ccc3ccccc3c2)NC1=O (cyclo([2Nal][βAla][dY]RR)) | > 30 | 6 |  |
| C[C@H]1NC(=O)[C@H](Cc2ccc3ccccc3c2)NC(=O)[C@H](CCCNC(=N)N)NC(=O)[C@H](CCCNC(=N)N)NC(=O)[C@@H](Cc2ccc(O)cc2)NC1=O (cyclo([dY]RR[2Nal][dA])) | > 30 | 2.2 |  |
